Laboratory results: ChEMBL document CHEMBL1158120, “Cytotoxic oxygenated triterpenoid saponins from Symplocos chinensis” (J Nat Prod, 2006)

Key:
Type in all cases: functional, cell-based
[1] = test system: HCT-8; test: Cytotoxicity against human HCT8 cells by MTT assay
Summary of the method: (§1)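 MTT read-out of tumour-cell viability. IC50 values in µM are reported as means of three independent experiments.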

[2] = test system: A2780; test: Cytotoxicity against human A2780 cells by MTT assay; summary of the method: as §1
[3] = test system: A549; test: Cytotoxicity against human A549 cells by MTT assay; summary of the method: as §1
[4] = test system: BGC-823; test: Cytotoxicity against human BGC-823 cells by MTT assay; summary of the method: as §1
[5] = test system: Bel-7402; test: Cytotoxicity against human Bel-7402 cells by MTT assay; summary of the method: as §1

| Structure (SMILES) | IC50 [1] [µM] | IC50 [2] [µM] | IC50 [3] [µM] | IC50 [4] [µM] | IC50 [5] [µM] |
| --- | --- | --- | --- | --- | --- |
| CCC(C)C(=O)O[C@H]1[C@H](OC(=O)/C=C/c2ccccc2)C(C)(C)C[C@H]2C3=CC[C@@H]4[C@@]5(C)CC[C@H](O[C@@H]6O[C@H](CO)[C@@H](O[C@@H]7O[C@@H](CO)[C@H](O)[C@H]7O)[C@H](O)[C@H]6O[C@@H]6O[C@H](CO)[C@@H](O)[C@H](O)[C@H]6O)C(C)(C)[C@@H]5CC[C@@]4(C)[C@]3(C)[C@@H](O)[C@@H](O)[C@]21CO (some centres undefined) [SYMPLOCOSOSIDE X] | 1.7 | 1.6 | 2.1 | > 10 | 1.8 |
| CC(=O)O[C@@H]1[C@@H](O[C@@H]2O[C@H](CO)[C@@H](O)[C@H](O)[C@H]2O)[C@H](O[C@H]2CC[C@]3(C)[C@H]4CC=C5[C@@H]6CC(C)(C)[C@@H](OC(=O)/C=C(/C)CCC=C(C)C)[C@H](OC(=O)c7ccccc7)[C@]6(CO)[C@H](O)[C@H](O)[C@@]5(C)[C@]4(C)CC[C@H]3C2(C)C)O[C@H](C(=O)O)[C@H]1O[C@@H]1O[C@@H](CO)[C@H](O)[C@H]1O [SYMPLOCOSOSIDE J] | 2.1 | 1.4 | 3 | 1.8 | 1.7 |
| CCCCOC(=O)[C@H]1O[C@@H](O[C@H]2CC[C@]3(C)[C@H]4CC=C5[C@@H]6CC(C)(C)[C@@H](OC(=O)/C=C(\C)CCC=C(C)C)[C@H](OC(=O)C(C)CC)[C@]6(CO)[C@H](O)[C@H](O)[C@@]5(C)[C@]4(C)CC[C@H]3C2(C)C)[C@H](O[C@@H]2O[C@H](CO)[C@@H](O)[C@H](O)[C@H]2O)[C@@H](O)[C@@H]1O[C@@H]1O[C@@H](CO)[C@H](O)[C@H]1O (some centres undefined) [SYMPLOCOSOSIDE D] | > 10 | 1.74 | > 10 | > 10 | 1.89 |
| CC1(C)C[C@H](O)[C@]2(CO)[C@H](O)[C@H](O)[C@]3(C)C(=CC[C@@H]4[C@@]5(C)CC[C@H](O)C(C)(C)[C@@H]5CC[C@]43C)[C@@H]2C1 | > 10 | > 10 | > 10 | > 10 | > 10 |
| CCCCOC(=O)[C@H]1O[C@@H](O[C@H]2CC[C@]3(C)[C@H]4CC=C5[C@@H]6CC(C)(C)[C@@H](OC(=O)/C=C(/C)CCC=C(C)C)[C@H](OC(=O)C(C)CC)[C@]6(CO)[C@H](O)[C@H](O)[C@@]5(C)[C@]4(C)CC[C@H]3C2(C)C)[C@H](O[C@@H]2O[C@H](CO)[C@@H](O)[C@H](O)[C@H]2O)[C@@H](O)[C@@H]1O[C@@H]1O[C@@H](CO)[C@H](O)[C@H]1O (some centres undefined) [SYMPLOCOSOSIDE C] | 2.9 | 1.3 | > 10 | 4.3 | 1.5 |
| CCC(C)C(=O)O[C@H]1[C@H](OC(=O)/C=C(\C)CCC=C(C)C)C(C)(C)C[C@H]2C3=CC[C@@H]4[C@@]5(C)CC[C@H](O[C@@H]6O[C@H](C(=O)O)[C@@H](O[C@@H]7O[C@@H](CO)[C@H](O)[C@H]7O)[C@H](OC(C)=O)[C@H]6O[C@@H]6O[C@H](CO)[C@@H](O)[C@H](O)[C@H]6O)C(C)(C)[C@@H]5CC[C@@]4(C)[C@]3(C)[C@@H](O)[C@@H](O)[C@]21CO (some centres undefined) [SYMPLOCOSOSIDE H] | 2.1 | 1.4 | 2.7 | 2.5 | 2.6 |
| CCCCOC(=O)[C@H]1O[C@@H](O[C@H]2CC[C@]3(C)[C@H]4CC=C5[C@@H]6CC(C)(C)[C@@H](OC(=O)/C=C/c7ccccc7)[C@H](OC(=O)C(C)CC)[C@]6(CO)[C@H](O)[C@H](O)[C@@]5(C)[C@]4(C)CC[C@H]3C2(C)C)[C@H](O[C@@H]2O[C@H](CO)[C@@H](O)[C@H](O)[C@H]2O)[C@@H](O)[C@@H]1O[C@@H]1O[C@@H](CO)[C@H](O)[C@H]1O (some centres undefined) [SYMPLOCOSOSIDE E] | > 10 | 1.7 | > 10 | > 10 | 1.7 |
| CC(=O)O[C@@H]1[C@@H](O[C@@H]2O[C@H](CO)[C@@H](O)[C@H](O)[C@H]2O)[C@H](O[C@H]2CC[C@]3(C)[C@H]4CC=C5[C@@H]6CC(C)(C)C[C@H](OC(=O)/C=C(/C)CCC=C(C)C)[C@]6(CO)[C@H](O)[C@H](O)[C@@]5(C)[C@]4(C)CC[C@H]3C2(C)C)O[C@H](C(=O)O)[C@H]1O[C@@H]1O[C@@H](CO)[C@H](O)[C@H]1O [SYMPLOCOSOSIDE O] | 1.7 | > 10 | > 10 | > 10 | 2.4 |
| CCC(C)C(=O)O[C@H]1[C@H](OC(=O)/C=C/c2ccccc2)C(C)(C)C[C@H]2C3=CC[C@@H]4[C@@]5(C)CC[C@H](O[C@@H]6O[C@H](CO)[C@@H](O[C@@H]7O[C@@H](CO)[C@H](O)[C@H]7O)[C@H](OC(C)=O)[C@H]6O[C@@H]6O[C@H](CO)[C@@H](O)[C@H](O)[C@H]6O)C(C)(C)[C@@H]5CC[C@@]4(C)[C@]3(C)[C@@H](O)[C@@H](O)[C@]21CO (some centres undefined) [SYMPLOCOSOSIDE Y] | > 10 | 3.4 | > 10 | > 10 | > 10 |
| CC1(C)C[C@H]2C3=CC[C@@H]4[C@@]5(C)CC[C@H](O)C(C)(C)[C@@H]5CC[C@@]4(C)[C@]3(C)[C@@H](O)[C@@H](O)[C@@]2(CO)[C@@H](O)[C@@H]1O [R1-barrigenol] | > 10 | > 10 | > 10 | > 10 | > 10 |
| CCC(C)C(=O)O[C@H]1[C@H](OC(=O)c2ccccc2)C(C)(C)C[C@H]2C3=CC[C@@H]4[C@@]5(C)CC[C@H](O[C@@H]6O[C@H](C(=O)O)[C@@H](O[C@@H]7O[C@@H](CO)[C@H](O)[C@H]7O)[C@H](OC(C)=O)[C@H]6O[C@@H]6O[C@H](CO)[C@@H](O)[C@H](O)[C@H]6O)C(C)(C)[C@@H]5CC[C@@]4(C)[C@]3(C)[C@@H](O)[C@@H](O)[C@]21CO (some centres undefined) [SYMPLOCOSOSIDE P] | > 10 | 3.3 | > 10 | > 10 | > 10 |
| CCC(C)C(=O)O[C@H]1[C@H](OC(=O)/C=C(\C)CCC=C(C)C)C(C)(C)C[C@H]2C3=CC[C@@H]4[C@@]5(C)CC[C@H](O[C@@H]6O[C@H](C(=O)O)[C@@H](O)[C@H](O)[C@H]6O[C@@H]6O[C@H](CO)[C@@H](O)[C@H](O)[C@H]6O)C(C)(C)[C@@H]5CC[C@@]4(C)[C@]3(C)[C@@H](O)[C@@H](O)[C@]21CO (some centres undefined) | > 10 | 1.9 | > 10 | > 10 | > 10 |
| CCCCOC(=O)[C@H]1O[C@@H](O[C@H]2CC[C@]3(C)[C@H]4CC=C5[C@@H]6CC(C)(C)C[C@H](OC(=O)/C=C(/C)CCC=C(C)C)[C@]6(CO)[C@H](O)[C@H](O)[C@@]5(C)[C@]4(C)CC[C@H]3C2(C)C)[C@H](O[C@@H]2O[C@H](CO)[C@@H](O)[C@H](O)[C@H]2O)[C@@H](O)[C@@H]1O[C@@H]1O[C@@H](CO)[C@H](O)[C@H]1O [SYMPLOCOSOSIDE F] | 4 | > 10 | > 10 | > 10 | > 10 |
| CCC(C)C(=O)O[C@H]1[C@H](OC(=O)/C=C(/C)CCC=C(C)C)C(C)(C)C[C@H]2C3=CC[C@@H]4[C@@]5(C)CC[C@H](O[C@@H]6O[C@H](C(=O)O)[C@@H](O)[C@H](O)[C@H]6O[C@@H]6O[C@H](CO)[C@@H](O)[C@H](O)[C@H]6O)C(C)(C)[C@@H]5CC[C@@]4(C)[C@]3(C)[C@@H](O)[C@@H](O)[C@]21CO (some centres undefined) [SYMPLOCOSOSIDE R] | 4.4 | 1.9 | > 10 | > 10 | 4.1 |
| CC(C)=CCC/C(C)=C\C(=O)O[C@H]1[C@H](OC(=O)C(C)C)[C@]2(CO)[C@H](O)[C@H](O)[C@]3(C)C(=CC[C@@H]4[C@@]5(C)CC[C@H](O)C(C)(C)[C@@H]5CC[C@]43C)[C@@H]2CC1(C)C | > 10 | > 10 | > 10 | > 10 | > 10 |
| CCC(C)C(=O)O[C@H]1[C@H](OC(=O)/C=C(/C)CCC=C(C)C)C(C)(C)C[C@H]2C3=CC[C@@H]4[C@@]5(C)CC[C@H](O[C@@H]6O[C@H](C(=O)O)[C@@H](O[C@@H]7O[C@@H](CO)[C@H](O)[C@H]7O)[C@H](OC(C)=O)[C@H]6O[C@@H]6O[C@H](CO)[C@@H](O)[C@H](O)[C@H]6O)C(C)(C)[C@@H]5CC[C@@]4(C)[C@]3(C)[C@@H](O)[C@@H](O)[C@]21CO (some centres undefined) [SYMPLOCOSOSIDE G] | 2 | 1.4 | 2.1 | 1.9 | 1.8 |
| COC(=O)[C@H]1O[C@@H](O[C@H]2CC[C@]3(C)[C@H]4CC=C5[C@@H]6CC(C)(C)[C@@H](OC(=O)/C=C(/C)CCC=C(C)C)[C@H](OC(=O)c7ccccc7)[C@]6(CO)[C@H](O)[C@H](O)[C@@]5(C)[C@]4(C)CC[C@H]3C2(C)C)[C@H](O[C@@H]2O[C@H](CO)[C@@H](O)[C@H](O)[C@H]2O)[C@@H](OC(C)=O)[C@@H]1O[C@@H]1O[C@@H](CO)[C@H](O)[C@H]1O [SYMPLOCOSOSIDE K] | 2.4 | 0.8 | 4 | > 10 | 5.1 |
| CCOC(=O)[C@H]1O[C@@H](O[C@H]2CC[C@]3(C)[C@H]4CC=C5[C@@H]6CC(C)(C)[C@@H](OC(=O)/C=C(/C)CCC=C(C)C)[C@H](OC(=O)C(C)CC)[C@]6(CO)[C@H](O)[C@H](O)[C@@]5(C)[C@]4(C)CC[C@H]3C2(C)C)[C@H](O[C@@H]2O[C@H](CO)[C@@H](O)[C@H](O)[C@H]2O)[C@@H](O)[C@@H]1O[C@@H]1O[C@@H](CO)[C@H](O)[C@H]1O (some centres undefined) [SYMPLOCOSOSIDE Q] | > 10 | 5.5 | > 10 | > 10 | > 10 |
| COc1cccc2c1C(=O)c1c(O)c3c(c(O)c1C2=O)C[C@@](O)(C(=O)CO)C[C@@H]3O[C@H]1C[C@H](N)[C@H](O)[C@H](C)O1 [DOXORUBICIN] | 0.8 | 0.1 | – | 1 | 1 |
